In ChEMBL document CHEMBL3774328, “Optimization by Molecular Fine Tuning of Dihydro-β-agarofuran Sesquiterpenoids as Reversers of P-Glycoprotein-Mediated Multidrug Resistance” (J Med Chem, 2016):

Key:
[1] = biological target: T1, ATP-dependent translocase ABCB1 (Homo sapiens, UniProt P08183); assay: Inhibition of human MDR1 expressed in mouse NIH/3T3 cells assessed as inhibition of daunomycin efflux incubated for 30 mins by flow cytometry; type: cell-based, NIH3T3
Procedure, shortened: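 Ki for DNM efflux. MDR1-G185 NIH-3T3 cells were incubated 30 min at 37 °C with DNM (2 μM) and varying compound concentrations, then read by flow cytometry. Fluorescence was converted to % P-gp inhibition, normalized to cells treated with 5 mM sodium orthovanadate (100%). Ki was fitted from I = (Imax × S)/(Ki + S). Mean ± SD of three independent experiments in triplicate.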

[2] = Intrinsic cytotoxicity against mouse NIH/3T3 cells transfected with human MDR1 by MTT assay; type: ADME, cell-based, NIH3T3
Procedure, shortened: (§1)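 Intrinsic cytotoxicity was measured by MTT in parental NIH-3T3 and MDR1-G185 cells. CC50 came from a four-parameter logistic fit. The top tested concentration was 60 μM, limited by DMSO toxicity, and growth at 60 μM is given as % of untreated control. Mean ± SD of three independent experiments in duplicate.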

[3] = Intrinsic cytotoxicity against mouse NIH/3T3 cells by MTT assay; type: cell-based, NIH3T3; procedure, shortened: as §1
[4] = biological target: T1, ATP-dependent translocase ABCB1; assay: Inhibition of human MDR1 expressed in mouse NIH/3T3 cells assessed as daunomycin retention at 10 uM incubated for 30 mins by flow cytometry; type: cell-based; set-up: scale not given: the % may be the effect or the level left; conditions: nih3t3, 0.5 h
Procedure, shortened: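 DNM retention by flow cytometry. MDR1-G185 NIH-3T3 cells in log phase were seeded 24 h before at 10^5 cells/well. They were incubated 30 min at 37 °C in DMEM + 10% iFBS with DNM (2 μM), with or without compound (10 μM). Cells were then washed twice in ice-cold PBS, trypsinized and read immediately for single-cell fluorescence.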

[5] = Intrinsic cytotoxicity against mouse NIH/3T3 cells assessed as cell growth at 60 uM by MTT assay; type: cell-based, NIH3T3; conditions: read-out: Activity; procedure, shortened: as §1
[6] = biological target: T1, ATP-dependent translocase ABCB1; assay: Inhibition of human MDR1 expressed in mouse NIH/3T3 cells assessed as reduction in daunomycin IC50 at 1 uM by MTT assay; type: cell-based; conditions: nih3t3, 1 µM
Procedure, shortened: (§2)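 Parental NIH-3T3 and MDR1-G185 cells were grown in DMEM with 10% iFBS. They were exposed to increasing DNM or VLB (up to 500 ng/mL) with or without compound at fixed 1, 3 or 10 μM. Growth was read by MTT, and IC50 came from a four-parameter logistic fit. Mean ± SD of two independent experiments in triplicate.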

[7] = biological target: T1, ATP-dependent translocase ABCB1; assay: Inhibition of human MDR1 expressed in mouse NIH/3T3 cells assessed as reduction in daunomycin IC50 at 3 uM by MTT assay; type: cell-based; conditions: nih3t3, 3 µM
Procedure, shortened: as §2, with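 “fit. Reversal index = IC50 without compound / IC50 with compound in MDR1 cells.” for “fit.”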

[8] = biological target: T1, ATP-dependent translocase ABCB1; assay: Inhibition of human MDR1 expressed in mouse NIH/3T3 cells assessed as reduction in daunomycin IC50 at 10 uM by MTT assay; type: cell-based; conditions: nih3t3, 10 µM
Procedure, shortened: as §2, with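 “fit. Reversal index = IC50 without compound / IC50 with compound in MDR1 cells.” for “fit.”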

[9] = biological target: T1, ATP-dependent translocase ABCB1; assay: Inhibition of human MDR1 expressed in mouse NIH/3T3 cells assessed as reduction in vinblastine IC50 at 1 uM by MTT assay; type: cell-based; conditions: nih3t3, 1 µM
Procedure, shortened: as §2, with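 “fit. Reversal index = IC50 without compound / IC50 with compound in MDR1 cells.” for “fit.”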

[10] = biological target: T1, ATP-dependent translocase ABCB1; assay: Inhibition of human MDR1 expressed in mouse NIH/3T3 cells assessed as reduction in vinblastine IC50 at 3 uM by MTT assay; type: cell-based; conditions: nih3t3, 3 µM
Procedure, shortened: as §2, with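 “fit. Reversal index = IC50 without compound / IC50 with compound in MDR1 cells.” for “fit.”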

[11] = biological target: T1, ATP-dependent translocase ABCB1; assay: Inhibition of human MDR1 expressed in mouse NIH/3T3 cells assessed as reduction in vinblastine IC50 at 10 uM by MTT assay; type: cell-based; conditions: nih3t3, 10 µM
Procedure, shortened: as §2, with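 “fit. Reversal index = IC50 without compound / IC50 with compound in MDR1 cells.” for “fit.”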

T1 sequence (P08183 whole entry): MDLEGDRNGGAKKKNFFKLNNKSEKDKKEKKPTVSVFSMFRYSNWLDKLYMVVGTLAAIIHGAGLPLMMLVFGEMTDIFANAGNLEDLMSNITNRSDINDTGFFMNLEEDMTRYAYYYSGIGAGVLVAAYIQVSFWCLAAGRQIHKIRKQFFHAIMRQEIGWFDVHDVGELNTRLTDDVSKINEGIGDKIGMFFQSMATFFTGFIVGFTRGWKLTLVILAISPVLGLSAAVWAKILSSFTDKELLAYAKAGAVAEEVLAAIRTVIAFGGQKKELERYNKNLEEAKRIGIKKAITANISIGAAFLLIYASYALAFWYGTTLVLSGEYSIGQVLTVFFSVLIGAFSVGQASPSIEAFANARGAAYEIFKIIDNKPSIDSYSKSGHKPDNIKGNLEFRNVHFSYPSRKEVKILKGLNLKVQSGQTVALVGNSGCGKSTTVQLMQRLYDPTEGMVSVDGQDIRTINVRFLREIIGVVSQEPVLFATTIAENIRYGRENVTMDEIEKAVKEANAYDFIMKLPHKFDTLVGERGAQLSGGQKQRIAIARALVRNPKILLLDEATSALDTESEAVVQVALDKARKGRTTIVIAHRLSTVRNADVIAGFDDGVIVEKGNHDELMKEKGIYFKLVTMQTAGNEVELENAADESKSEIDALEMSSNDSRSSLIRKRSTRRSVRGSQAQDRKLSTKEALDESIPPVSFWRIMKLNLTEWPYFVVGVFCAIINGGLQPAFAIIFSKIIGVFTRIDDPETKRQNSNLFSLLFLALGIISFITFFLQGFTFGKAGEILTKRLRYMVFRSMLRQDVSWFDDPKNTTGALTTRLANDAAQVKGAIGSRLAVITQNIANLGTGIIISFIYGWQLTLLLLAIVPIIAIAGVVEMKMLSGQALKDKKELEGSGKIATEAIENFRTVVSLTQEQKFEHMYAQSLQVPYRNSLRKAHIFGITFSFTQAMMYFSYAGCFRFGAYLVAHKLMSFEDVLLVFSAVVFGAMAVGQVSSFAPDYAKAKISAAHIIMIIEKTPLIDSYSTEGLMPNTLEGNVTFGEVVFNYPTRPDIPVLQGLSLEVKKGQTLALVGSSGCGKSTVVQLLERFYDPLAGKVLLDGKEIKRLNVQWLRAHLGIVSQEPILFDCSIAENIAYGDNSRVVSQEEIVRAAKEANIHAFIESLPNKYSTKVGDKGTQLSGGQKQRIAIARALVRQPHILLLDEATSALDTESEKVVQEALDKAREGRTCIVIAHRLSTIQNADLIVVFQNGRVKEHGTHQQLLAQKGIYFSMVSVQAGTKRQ

Row | Compound | Ki [1] [µM] | Activity [4] [%] | fold change (FC) [6] | fold change (FC) [7] | fold change (FC) [8] | fold change (FC) [9] | fold change (FC) [10] | fold change (FC) [11] | CC50 [2] [µM] | CC50 [3] [µM] | viability at 60 µM [5] [%]
1 | C=C1CC[C@H](OC(C)=O)[C@@]2(C)[C@@H](OC(=O)c3ccccc3)[C@@H](OC(=O)/C=C/c3ccccc3)[C@@H]3[C@@H](OS(C)(=O)=O)[C@]12OC3(C)C |  | 66 |  |  |  |  |  |  |  |  | 
2 | CC(=O)O[C@H]1CC[C@](C)(Cl)[C@]23OC(C)(C)[C@H]([C@H](OC(=O)/C=C/c4ccccc4)[C@H](OC(=O)c4ccccc4)[C@]12C)[C@H]3Cl | 1.34 |  | 5.2 | 12.9 | 14.8 | 11.6 | 33 | 113.9 | 31.4 | 43.7 | 
3 | CC(=O)O[C@H]1CC[C@](C)(O)[C@@]23OC(C)(C)[C@@H](C2=O)[C@H](OC(=O)/C=C/c2ccccc2)[C@H](OC(=O)c2ccccc2)[C@]13C | 0.63 |  | 5.2 | 10.4 | 15.9 | 11.6 | 29.4 | 106.3 | 34.8 | 18.9 | 
4 | CC(=O)O[C@H]1CC[C@](C)(O)[C@]23OC(C)(C)[C@H]([C@H](OC(=O)CCc4ccccc4)[C@H](OC(=O)c4ccccc4)[C@]12C)[C@H]3O | 0.47 |  | 3.3 | 8.1 | 11.6 | 11.1 | 23.6 | 43.8 | 30.3 | 25.4 | 
5 | C=C1CC[C@H](OC(C)=O)[C@@]2(C)[C@@H](OC(=O)c3ccccc3)[C@@H](OC(=O)/C=C/c3ccccc3)[C@@H]3[C@@H](OC(=O)CCl)[C@]12OC3(C)C |  | 66 |  |  |  |  |  |  |  |  | 
6 | CC(=O)O[C@H]1CC[C@](C)(OC(=O)CN2CCOCC2)[C@]23OC(C)(C)[C@H]([C@H](OC(=O)/C=C/c4ccccc4)[C@H](OC(=O)c4ccccc4)[C@]12C)[C@H]3OC(C)=O | 0.31 |  | 5.7 | 10.9 | 16.1 | 21.1 | 49.6 | 173.4 | 33.1 | 36.2 | 
7 | CC(=O)O[C@H]1CC[C@](C)(O)[C@]23OC(C)(C)[C@H]([C@H](OC(=O)/C=C/c4ccccc4)[C@H](OC(=O)c4ccccc4)[C@]12C)[C@H]3OC(=O)CCC(=O)OC1CCCCC1O (stereo partly specified) | 0.46 |  | 3.9 | 11 | 12.8 | 9.9 | 40.3 | 107.8 | 19.9 | 24.3 | 
8 | C=C1CC[C@H](OC(C)=O)[C@@]2(C)[C@@H](OC(=O)c3ccccc3)[C@@H](OC(=O)/C=C/c3ccccc3)[C@@H]3[C@@H](O)[C@]12OC3(C)C |  | 66 |  |  |  |  |  |  |  |  | 
9 | CC(=O)O[C@H]1CC[C@@H](C)[C@]23OC(C)(C)[C@H]([C@H](OC(=O)CCc4ccccc4)[C@H](OC(=O)c4ccccc4)[C@]12C)[C@H]3O | 0.4 |  |  |  |  |  |  |  | 14.2 | > 60 | 72.3

Now from value to compound, other results behind:

Row | Ki [1] [µM] | Activity [4] [%] | fold change (FC) [6] | fold change (FC) [7] | fold change (FC) [8] | fold change (FC) [9] | fold change (FC) [10] | fold change (FC) [11] | Compound | CC50 [2] [µM] | CC50 [3] [µM] | viability at 60 µM [5] [%]
10 | 0.32 |  |  |  |  |  |  |  | CCCC(=O)O[C@@H]1[C@H]2[C@H](OC(=O)/C=C/c3ccccc3)[C@H](OC(=O)c3ccccc3)[C@]3(C)[C@@H](OC(C)=O)CC[C@](C)(O)[C@@]13OC2(C)C | 18.3 | 44.9 | 
11 | 0.29 | 83 |  |  |  |  |  |  | CC(=O)O[C@H]1CC[C@](C)(O)[C@]23OC(C)(C)[C@H]([C@H](OC(=O)/C=C/c4ccccc4)[C@H](OC(=O)c4ccccc4)[C@]12C)[C@H]3OC(C)=O | 18.3 | 26.3 | 
12 | 0.5 |  | 6.2 | 10.1 | 17.5 | 13.9 | 33.6 | 126.2 | CC(=O)O[C@H]1CC[C@](C)(O)[C@]23OC(C)(C)[C@H]([C@H](OC(=O)/C=C/c4ccccc4)[C@H](OC(=O)c4ccccc4)[C@]12C)[C@H]3OC(=O)c1ccccc1 | 30.6 | > 60 | 64.1
13 | 0.61 |  | 6 | 12.3 | 15.9 | 7.5 | 37.7 | 103.6 | COC(=O)CCCC(=O)O[C@@H]1[C@H]2[C@H](OC(=O)/C=C/c3ccccc3)[C@H](OC(=O)c3ccccc3)[C@]3(C)[C@@H](OC(C)=O)CC[C@](C)(O)[C@@]13OC2(C)C | 28.2 | > 60 | 71.3
14 | 0.5 |  | 2.6 | 7.5 | 10.6 | 6.5 | 26.8 | 145.9 | CC(=O)O[C@H]1CC[C@](C)(O)[C@]23OC(C)(C)[C@H]([C@H](OC(=O)/C=C/c4ccccc4)[C@H](OC(=O)c4ccccc4)[C@]12C)[C@H]3OC(=O)CCC(=O)OCCO | 29.2 | 27.7 | 
15 |  |  | 7 | 24 | 30.3 | 12.1 | 19.7 | 77 | CC(=O)O[C@H]1CC[C@](C)(O)[C@]23OC(C)(C)[C@H]([C@H](OC(=O)/C=C\c4ccccc4)[C@H](OC(=O)c4ccccc4)[C@]12C)[C@H]3OC(C)=O | 22.9 | 12 | 
16 | 0.24 |  |  |  |  |  |  |  | CC(=O)O[C@H]1CC[C@](C)(O)[C@]23OC(C)(C)[C@H]([C@H](OC(=O)/C=C/c4ccccc4)[C@H](OC(=O)c4ccccc4)[C@]12C)[C@H]3OC(=O)C1CC1 | 11.2 | 50.3 | 
17 | 0.41 |  |  |  |  |  |  |  | CCC(C)C(=O)O[C@@H]1[C@H]2[C@H](OC(=O)/C=C/c3ccccc3)[C@H](OC(=O)c3ccccc3)[C@]3(C)[C@@H](OC(C)=O)CC[C@](C)(O)[C@@]13OC2(C)C (stereo partly specified) | 13.2 | > 60 | 57.3
18 | 0.31 |  |  |  |  |  |  |  | CC(=O)O[C@H]1CC[C@](C)(O)[C@]23OC(C)(C)[C@H]([C@H](OC(=O)/C=C/c4ccccc4)[C@H](OC(=O)c4ccccc4)[C@]12C)[C@H]3OC(=O)CBr | 5.7 | 8.6 | 
19 | 0.26 |  |  |  |  |  |  |  | CCOC(=O)CCC(=O)O[C@@H]1[C@H]2[C@H](OC(=O)/C=C/c3ccccc3)[C@H](OC(=O)c3ccccc3)[C@]3(C)[C@@H](OC(C)=O)CC[C@](C)(O)[C@@]13OC2(C)C | 15.3 | 58.9 | 
20 | 0.25 |  | 4.1 | 14.5 | 14.7 | 15.5 | 30.1 | 59.5 | CC(=O)O[C@H]1CC[C@](C)(O)[C@]23OC(C)(C)[C@H]([C@H](OC(=O)/C=C\c4ccccc4)[C@H](OC(=O)c4ccccc4)[C@]12C)[C@H]3OC(=O)c1ccccc1 | 25.9 | 27.2 | 
21 | 0.23 |  |  |  |  |  |  |  | COC(=O)CCC(=O)O[C@@H]1[C@H]2[C@H](OC(=O)/C=C/c3ccccc3)[C@H](OC(=O)c3ccccc3)[C@]3(C)[C@@H](OC(C)=O)CC[C@](C)(O)[C@@]13OC2(C)C | 17.6 | 36.4 | 
22 | 0.42 |  | 3.2 | 5.2 | 9 | 5.2 | 18.7 | 39.6 | CC(=O)O[C@H]1CC[C@](C)(O)[C@]23OC(C)(C)[C@H]([C@H](OC(=O)/C=C\c4ccccc4)[C@H](OC(=O)c4ccccc4)[C@]12C)[C@H]3OC(=O)c1cnccn1 | 31.2 | > 60 | 68.3
